Test results taken from ChEMBL document CHEMBL1154122, “A comprehensive study of Sansalvamide A derivatives: The structure-activity relationships of 78 derivatives in two pancreatic cancer cell lines” (2009).
Square brackets hold non-standard residues; d marks the D form. Peptide text beside a SMILES is read from it. NMeL = CN[C@@H](CC(C)C)C(=O)O

What was measured:
[1] = Cytotoxicity against human PL45 cells after 56 hrs by [3H]thymidine uptake assay; format: functional
Summary of the method: (§1)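 Cells seeded at 2000–2500/well in DMEM with L-glutamine, 10% FBS and 1% penicillin-streptomycin. […] After 56 h, 3H-thymidine was added for 16 h more (72 h total), then cells were harvested and counted (CPM). Inhibition = 1 − CPM treated/DMSO; IC50 taken from curves, mean and SEM.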

[2] = system: BXPC-3; test: Cytotoxicity against human BxPC3 cells after 56 hrs by [3H]thymidine uptake assay; format: functional; summary of the method: as §1

CC(C)C[C@@H]1NC(=O)[C@H](C(C)C)NC(=O)[C@H](CC(C)C)N(C)C(=O)[C@@H](CC(C)C)NC(=O)[C@@H](Cc2ccccc2)NC1=O (cyclo([dL][NMeL]VL[dF]))
growth inhibition (GI) [1]: 59% | growth inhibition (GI) [2]: 58%
